Bioassay records deposited in PubChem by several laboratories.
The list is not random: actives were taken first. Their share in the collection is about 2.9%.
ADAM10 inh: human ADAM10 inhibitors, primary screen, biochemical, QFRET, HTS. recombinant ADAM10, EDANS/DABCYL FRET peptide cleavage, 3 h. inhibition, % at 7 µM. 370,000 compounds, 0.62% hits. AID 720582, 2013;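 active means inhibition above a per-campaign cutoff equal to the mean of compounds falling between control-based bounds plus 3 SD, cut at about 20% in these data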;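 further: 0% = DMSO wells while the 100% control is not disclosed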
CaV13 ICDI inh: Primary screen for inhibitors of IQ motif and Ca2+-dependent inactivation inhibitor domain binding in CACNA1D, Förster resonance energy transfer in living cells, … | 340,000 compounds, 0.098% hits | inhibition, % at 12.3 µM | HEK cells, CFP/YFP FRET ICDI-IQ, plate reader, 10 min; percent FRET-ratio fall versus neutral wells;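 active means mean replicate inhibition of at least 30% and at least 1% of replicates passing that level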;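 further: 0% = median of the neutral control wells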
Arrestin-AP2 inh: inhibitors of beta-arrestin/AP2 binding, primary screen, biochemical, GPCR trafficking, flow cytometry | AID 504490, 2011 | 340,000 compounds, 0.31% hits | FITC-arrestin peptide / GST-AP2 beads; AP2 beta2 appendage carries R879A mutation | inhibition, % at 10 µM;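 active means inhibition above a set limit, near 3 SD of compounds lacking own fluorescence, cut at about 54% in these data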;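 further: plate controls were DMSO wells for no effect and 5 µM unlabelled arrestin peptide for full effect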
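Measured by: flow cytometry, FL1 (488/535 nm); Material: AP2 appendage R879A on GSH beads; Evaluation: percent response; Timing: pre-incubation 12 min, peptide binding 1 h, room temperature; Also added: 50 nM FITC-arrestin peptide; Medium: PBS with 0.05% Tween 20 and 0.1% BSA.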
CendR NRP1 mod: modulators of CendR peptide binding to NRP-1, primary screen, biochemical, fluorescence polarization, uHTS. Neuropilin-1 (Homo sapiens), O14786. FAM-RPARPAR peptide binding to NRP-1. inhibition, % at 25 µM. 360,000 compounds, 0.85% hits. AID 602438, 2012;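 active means inhibition or corrected inhibition above about 18%, plus a signal ratio from 0.5 to 1.5, limit read from the data, passing the limit was not always enough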
Target sequence (O14786 whole entry, looked up): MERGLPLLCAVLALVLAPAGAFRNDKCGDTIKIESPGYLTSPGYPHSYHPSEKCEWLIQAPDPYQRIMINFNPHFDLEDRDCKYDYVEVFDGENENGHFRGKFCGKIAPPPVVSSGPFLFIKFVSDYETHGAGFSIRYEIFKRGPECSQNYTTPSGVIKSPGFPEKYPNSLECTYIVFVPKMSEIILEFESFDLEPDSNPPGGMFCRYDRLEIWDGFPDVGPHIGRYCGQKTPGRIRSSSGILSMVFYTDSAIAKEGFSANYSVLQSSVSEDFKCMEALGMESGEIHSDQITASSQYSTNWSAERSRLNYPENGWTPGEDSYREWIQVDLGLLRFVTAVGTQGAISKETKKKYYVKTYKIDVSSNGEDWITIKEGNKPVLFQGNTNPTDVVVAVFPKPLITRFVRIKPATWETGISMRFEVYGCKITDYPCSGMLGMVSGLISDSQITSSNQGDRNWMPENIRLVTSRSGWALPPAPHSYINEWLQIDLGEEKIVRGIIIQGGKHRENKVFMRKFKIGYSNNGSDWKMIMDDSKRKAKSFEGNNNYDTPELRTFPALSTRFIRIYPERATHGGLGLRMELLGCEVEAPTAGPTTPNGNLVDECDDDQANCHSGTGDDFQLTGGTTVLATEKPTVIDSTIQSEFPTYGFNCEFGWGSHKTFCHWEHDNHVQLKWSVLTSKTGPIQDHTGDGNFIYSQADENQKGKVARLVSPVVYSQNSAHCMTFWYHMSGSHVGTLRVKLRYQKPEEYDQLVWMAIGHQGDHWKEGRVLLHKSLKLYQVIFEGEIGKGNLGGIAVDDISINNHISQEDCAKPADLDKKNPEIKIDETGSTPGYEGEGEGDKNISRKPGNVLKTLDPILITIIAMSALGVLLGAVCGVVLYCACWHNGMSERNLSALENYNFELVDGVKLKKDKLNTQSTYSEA
ADAM17 inh: ADAM17 inhibitors, primary screen, biochemical, QFRET; Disintegrin and metalloproteinase domain-containing protein 17 (Homo sapiens), P78536; recombinant ADAM17, EDANS/DABCYL FRET peptide cleavage; inhibition, % at 6.95 µM; 370,000 compounds, 0.83% hits; AID 720648, 2013;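 active means inhibition above the mean of compounds lying between control limits plus 3 SD, set per campaign, cut at about 8.5% in these data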;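 further: 0% = DMSO-only wells as the low control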
FAS-TE inh: FAS thioesterase domain inhibitors, primary screen, biochemical, fluorescence intensity, uHTS. 360,000 compounds, 0.67% hits. inhibition, % at 15 µM. recombinant FAS-TE, OMFH fluorogenic substrate, fluorescence endpoint;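 active means compounds whose normalised, plate-corrected inhibition of enzyme fluorescence in the single-dose primary screen is 50% or more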;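 further: 0% = DMSO with enzyme and 100% = substrate without enzyme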
FAS-TE inh conf: FAS thioesterase domain inhibitors, confirmation, biochemical, fluorescence intensity, single concentration; shares compounds with FAS-TE inh; recombinant FAS-TE, OMFH fluorogenic substrate; inhibition, % at 15 µM; 2,300 compounds, 45% hits;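 active means compounds inhibiting the enzyme by at least 50% at 15 µM in any one of the replicates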;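 further: 0% = enzyme with DMSO only and 100% = wells lacking enzyme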
* hit, by the source's call; i = inactive; nt = no result shown.

SMILES	ADAM10 inh	CaV13 ICDI inh	Arrestin-AP2 inh	CendR NRP1 mod	ADAM17 inh	FAS-TE inh	FAS-TE inh conf
COc1cccc(-c2cnc3c(NC=O)cc(-c4ccc(S(C)(=O)=O)cc4)cn23)c1	-32	-13	nt	-11	-7	55*	56*
O=C(COC(=O)c1cc(F)c(F)cc1Cl)NC1CCCCCC1	-4	-3	nt	0	-1	56*	68*
COc1cccc(N2CCN(CC(=O)NCc3ccccc3C)CC2)c1	-3	nt	nt	nt	0	nt	nt
Cc1ccc(S(=O)(=O)N2C[C@H]3C(=O)C[C@@H]4C(=O)N(c5ccccc5)C(=O)[C@@H]4[C@@H]3C[C@H]2c2cccc(Cl)c2)cc1	-8	-6	nt	-2	-4	85*	1
COCCCN1C(=O)C(CC(=O)NCCCN(C)C)CC(C(=O)N2CCCCCC2)=C1C (centres undefined)	3	-14	nt	-3	-1	-6	nt
O=[N+]([O-])c1ccc(Cl)c(/C=N/Nc2nc(N3CCOCC3)nc(N3CCOCC3)n2)c1	2	nt	3	4	-5	51*	5
Cc1ccccc1OC(C)C(=O)NCCC1=CCCCC1 (centres undefined)	-15	nt	-12	-16	-4	10	nt
COc1cc(NC(=O)n2ncc3cc(Cl)ccc32)cc(OC)c1	8	-20	6	-6	5	7	nt
CC(C)(C)OC(=O)NCc1ccc(CNC(=O)c2[nH]cnc2C(=O)NCC(=O)OCc2ccccc2)cc1	11	-6	-7	20	5	66*	76*
CCc1ccc(C(=O)COC(=O)c2cc([N+](=O)[O-])ccc2N2CCOCC2)cc1	2	-6	-2	1	4	80*	80*
O=C(/C=C/c1cccs1)N1CCC2(CC1)Oc1ccc(F)cc1C(=O)C21CC(c2ccc(Cl)cc2)=NO1 (centres undefined)	-6	-9	6	2	-4	62*	-5
COc1ccc(S(=O)(=O)N(C)C[C@H]2Oc3c(NC(=O)Nc4ccc(C(F)(F)F)cc4)cccc3C(=O)N([C@H](C)CO)C[C@@H]2C)cc1	nt	nt	-2	15	nt	61*	45
Cc1ccc(NC(=O)c2ccc(S(=O)(=O)N3CC(C)CC(C)C3)cc2)cc1S(=O)(=O)N1CCOCC1 (centres undefined)	-8	-5	9	1	2	50*	7
C[C@@H]1OCN(C)[C@H]2C[C@H]3c4[nH]c5cccc(-c6cccc(F)c6)c5c4CCN3C(=O)[C@@H]12	-80	nt	nt	nt	-26	nt	nt
COC(=O)[C@]12C[C@H](CC(=O)N3CCCCC3)C(=O)N(Cc3ccc4c(c3)OCO4)C1=C[C@H](C(C)(C)C)O[C@@H]2C	-3	-9	nt	nt	0	nt	nt
CC1CCCCN1C(=O)COC(=O)c1cc([N+](=O)[O-])ccc1N1CCOCC1 (centres undefined)	1	-4	4	10	1	54*	57*
O=C(NS(=O)(=O)Oc1ccccc1F)OC[C@@H]1CCCN2CCCCC12 (some centres undefined)	-5	-4	16	2	0	-5	nt
COc1ccc(C(=O)NC(CC(=O)O)c2cc([N+](=O)[O-])ccc2Cl)c(SC)c1 (centres undefined)	8	-5	26	1	3	50*	64*
CCC(C(=O)OCC(=O)N(CC)c1c(N)n(Cc2ccccc2)c(=O)[nH]c1=O)c1ccccc1 (centres undefined)	7	-7	1	-3	-2	-7	nt
Cc1ccc(OCC(=O)NNC(=O)c2ccoc2C)c(Br)c1	2	-5	3	-4	-2	-1	nt
O=C(Cn1nc(-c2cccc(Cl)c2)ccc1=O)NCC1COCCO1 (centres undefined)	-8	-5	-11	-6	-1	-6	nt
